Assay results taken from ChEMBL document CHEMBL1137788, “Potential neuroprotective drugs in cerebral ischemia: new saturated and polyunsaturated lipids coupled to hydrophilic moieties: synthesis and biological activity” (J Med Chem, 2009).
Active and inactive are the calls of the source. The calls are words filed in the database; no cut-off is given here.

System: HT-22
Assay: Neuroprotective effect against glutamate-induced neuronal cell death in mouse HT22 cells assessed as cell survival at 1 to 10 uM treated simultaneously with glutamate after 24 hrs by MTT assay
Format: functional
Settings: not given
Summary of the method: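 Mouse HT22 hippocampal cells grown in DMEM/10% FCS, seeded 5 × 10³ cells/well. Next day medium changed to DMEM with 7.5% dialyzed FCS and cells given analogue doses together with 5 mM glutamate for 24 h. Medium then replaced with 2.5 μg/mL MTT for 4 h at 37 °C and solubilized in 50% DMF/20% SDS (pH 4.7). A570 read next day. Maximal % survival at best dose reported.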

SMILES | %max [%]
CCCCCCCCCCCCCCCCCC(=O)NC(CO)C(=O)O (centres undefined) | 16
CC(C)C1=CC2=CCC3[C@](C)(CCC[C@]3(C)C(=O)NC(CO)C(=O)O)[C@@H]2CC1 (some centres undefined) | 10
CCOC(=O)C(CO)NC(=O)[C@@]1(C)CCC[C@@]2(C)C1CC=C1C=C(C(C)C)CC[C@H]12 (some centres undefined) | 55
CC1=C(/C=C/C(C)=C/C=C/C(C)=C/C(=O)NC(CO)C(=O)O)C(C)(C)CCC1 (centres undefined) | 16
CCCCCCCCCCCCCCCCCC(=O)NC(CO)P(=O)(OC)OC (centres undefined) | 17
CC1=CC(=O)CC(C)(C)C1(O)/C=C/C(C)=C/C(=O)NC(CO)C(=O)O (centres undefined) | 14
CCCCCCCCCCCCCCCCCC(=O)NC(CO)C(=O)OCC (centres undefined) | 16
CCCCCCCCCCCCCCCCCC(=O)NCCCCCC(=O)OCC(O)C1OC(=O)C(OCc2ccccc2)=C1OCc1ccccc1 (centres undefined) | 19

System: HT-22
Assay: Inhibition of JNK activation in mouse HT22 cells at 10 uM treated simultaneously with iodoacetic acid for 2 hrs followed by 2 hrs of recovery in presence of drug alone by immunoblot analysis
Format: cell-based
Settings: not given
Summary of the method: (§1)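 HT22 cells, plated at the same density as for the death assays, were given 10 μM compound with or without 20 μM IAA for 2 h, then allowed 2 h of recovery with compound present. Cells were washed in PBS and lysed in SDS sample buffer with Na3VO4 and PMSF. Lysates were run on 10% gels and immunoblotted for phospho and total ERK, JNK, p38, c-Jun and MAPKAPK2.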

SMILES | Activity
CCOC(=O)C(CO)NC(=O)[C@@]1(C)CCC[C@@]2(C)C1CC=C1C=C(C(C)C)CC[C@H]12 (some centres undefined) | Active

Molecular target: T1, MAP kinase p38 (Mus musculus) (UniProt P47811+O08911+Q9WUI1+Q9Z1B7)
Assay: Inhibition of p38 MAPK activation in mouse HT22 cells at 10 uM treated simultaneously with iodoacetic acid for 2 hrs followed by 2 hrs of recovery in presence of drug alone by immunoblot analysis
Format: cell-based
Settings: HT-22
Summary of the method: as §1

SMILES | Activity
CCOC(=O)C(CO)NC(=O)[C@@]1(C)CCC[C@@]2(C)C1CC=C1C=C(C(C)C)CC[C@H]12 (some centres undefined) | Active

System: HT-22
Assay: Neuroprotective effect against iodoacetic acid-induced ischemia in mouse HT22 cells treated simultaneously with iodoacetic acid for 2 hrs followed by incubation in fresh medium containing drug alone for 20 hrs measured after 4 hrs by MTT assay
Format: functional, cell-based
Settings: not given
Summary of the method: (§2)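 HT22 cells were seeded at 5 × 10³ per well and moved next day to DMEM with 7.5% dialyzed FCS. They were exposed to 20 μM iodoacetic acid plus graded compound doses for 2 h, then given fresh IAA-free medium containing compound for 20 h. MTT was added for 4 h at 37 °C and absorbance read at 570 nm.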

SMILES | EC50 [µM]
CCCCCCCCCCCCCCCCCC(=O)NC(CO)C(=O)O (centres undefined) | 3.2
CCOC(=O)C(CO)NC(=O)[C@@]1(C)CCC[C@@]2(C)C1CC=C1C=C(C(C)C)CC[C@H]12 (some centres undefined) | 1.05
CC1=C(/C=C/C(C)=C/C=C/C(C)=C/C(=O)NC(CO)C(=O)O)C(C)(C)CCC1 (centres undefined) | 4.1
CCCCCCCCCCCCCCCCCC(=O)NC(CO)P(=O)(OC)OC (centres undefined) | 4.1
CC1=CC(=O)CC(C)(C)C1(O)/C=C/C(C)=C/C(=O)NC(CO)C(=O)O (centres undefined) | 2.7
CCCCCCCCCCCCCCCCCC(=O)NC(CO)C(=O)OCC (centres undefined) | 9.8
CCCCCCCCCCCCCCCCCC(=O)NCCCCCC(=O)OCC(O)C1OC(=O)C(OCc2ccccc2)=C1OCc1ccccc1 (centres undefined) | 2.5

System: Brain
Assay: Neuroprotective effect against glutamate-induced injury in rat brain slices at 10 uM treated 1 hr prior to and during glutamate challenge by 2, 3, 5-triphenyl tetrazolium chloride staining method
Format: functional, tissue-based
Settings: not given
Summary of the method: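 Rat cortical slices were cultured with compound for 1 h before and during injury with 1 mM glutamate. Slice viability was assessed by TTC staining, n=6, mean ± SD.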

SMILES | Activity
CCCCCCCCCCCCCCCCCC(=O)NC(CO)C(=O)O (centres undefined) | Active

Molecular target: T1, MAP kinase p38 (Mus musculus)
Assay: Inhibition of p38 MAPK activation in mouse HT22 cells assessed as MAPKAPK2 phosphorylation at 10 uM treated simultaneously with iodoacetic acid for 2 hrs followed by 2 hrs of recovery in presence of drug alone by immunoblot analysis
Format: cell-based
Settings: HT-22
Summary of the method: as §1

SMILES | Activity
CCOC(=O)C(CO)NC(=O)[C@@]1(C)CCC[C@@]2(C)C1CC=C1C=C(C(C)C)CC[C@H]12 (some centres undefined) | Active

System: not listed separately
Assay: Cytotoxicity against mouse HT22 cells at 10 uM after 24 hrs by MTT assay
Format: cell-based
Settings: ht-22, 24 h
Summary of the method: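 HT22 cells grown in DMEM with 10% FCS were seeded at 5 × 10³ cells per well. The medium was switched to DMEM with 7.5% dialyzed FCS and cells were exposed to 10 μM compound alone. Viability was read after 24 h by MTT (2.5 μg/mL, 4 h at 37 °C, solubilized in DMF/SDS pH 4.7) at 570 nm.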

SMILES | Activity [%]
CCCCCCCCCCCCCCCCCC(=O)NC(CO)C(=O)O (centres undefined) | 28
CC(C)C1=CC2=CCC3[C@](C)(CCC[C@]3(C)C(=O)NC(CO)C(=O)O)[C@@H]2CC1 (some centres undefined) | 26
CCOC(=O)C(CO)NC(=O)[C@@]1(C)CCC[C@@]2(C)C1CC=C1C=C(C(C)C)CC[C@H]12 (some centres undefined) | 25
CC1=C(/C=C/C(C)=C/C=C/C(C)=C/C(=O)NC(CO)C(=O)O)C(C)(C)CCC1 (centres undefined) | 20
CCCCCCCCCCCCCCCCCC(=O)NC(CO)P(=O)(OC)OC (centres undefined) | 11
CC1=CC(=O)CC(C)(C)C1(O)/C=C/C(C)=C/C(=O)NC(CO)C(=O)O (centres undefined) | 40
CCCCCCCCCCCCCCCCCC(=O)NC(CO)C(=O)OCC (centres undefined) | 53
CCCCCCCCCCCCCCCCCC(=O)NCCCCCC(=O)OCC(O)C1OC(=O)C(OCc2ccccc2)=C1OCc1ccccc1 (centres undefined) | 48

System: HT-22
Assay: Inhibition of JNK activation in mouse HT22 cells assessed as c-jun phosphorylation at 10 uM treated simultaneously with iodoacetic acid for 2 hrs followed by 2 hrs of recovery in presence of drug alone by immunoblot analysis
Format: cell-based
Settings: not given
Summary of the method: as §1

SMILES | Activity
CCOC(=O)C(CO)NC(=O)[C@@]1(C)CCC[C@@]2(C)C1CC=C1C=C(C(C)C)CC[C@H]12 (some centres undefined) | Active

System: HT-22
Assay: Activation of ERK phosphorylation in mouse HT22 cells at 10 uM treated simultaneously with iodoacetic acid for 2 hrs followed by 2 hrs of recovery in presence of drug alone by immunoblot analysis
Format: cell-based
Settings: not given
Summary of the method: as §1

SMILES | Activity
CCCCCCCCCCCCCCCCCC(=O)NC(CO)C(=O)O (centres undefined) | inactive
CC(C)C1=CC2=CCC3[C@](C)(CCC[C@]3(C)C(=O)NC(CO)C(=O)O)[C@@H]2CC1 (some centres undefined) | inactive
CCOC(=O)C(CO)NC(=O)[C@@]1(C)CCC[C@@]2(C)C1CC=C1C=C(C(C)C)CC[C@H]12 (some centres undefined) | inactive
CC1=C(/C=C/C(C)=C/C=C/C(C)=C/C(=O)NC(CO)C(=O)O)C(C)(C)CCC1 (centres undefined) | inactive
CCCCCCCCCCCCCCCCCC(=O)NC(CO)P(=O)(OC)OC (centres undefined) | inactive
CC1=CC(=O)CC(C)(C)C1(O)/C=C/C(C)=C/C(=O)NC(CO)C(=O)O (centres undefined) | inactive
CCCCCCCCCCCCCCCCCC(=O)NC(CO)C(=O)OCC (centres undefined) | inactive
CCCCCCCCCCCCCCCCCC(=O)NCCCCCC(=O)OCC(O)C1OC(=O)C(OCc2ccccc2)=C1OCc1ccccc1 (centres undefined) | inactive

System: HT-22
Assay: Neuroprotective effect against iodoacetic acid-induced ischemia in mouse HT22 cells assessed as cell survival at 1 to 10 uM treated simultaneously with iodoacetic acid for 2 hrs followed by incubation in fresh medium containing drug alone for 20 hrs measured after 4 hrs by MTT assay
Format: functional
Settings: not given
Summary of the method: as §2

SMILES | %max [%]
CCCCCCCCCCCCCCCCCC(=O)NC(CO)C(=O)O (centres undefined) | 65
CC(C)C1=CC2=CCC3[C@](C)(CCC[C@]3(C)C(=O)NC(CO)C(=O)O)[C@@H]2CC1 (some centres undefined) | 27
CCOC(=O)C(CO)NC(=O)[C@@]1(C)CCC[C@@]2(C)C1CC=C1C=C(C(C)C)CC[C@H]12 (some centres undefined) | 85
CC1=C(/C=C/C(C)=C/C=C/C(C)=C/C(=O)NC(CO)C(=O)O)C(C)(C)CCC1 (centres undefined) | 63
CCCCCCCCCCCCCCCCCC(=O)NC(CO)P(=O)(OC)OC (centres undefined) | 64
CC1=CC(=O)CC(C)(C)C1(O)/C=C/C(C)=C/C(=O)NC(CO)C(=O)O (centres undefined) | 70
CCCCCCCCCCCCCCCCCC(=O)NC(CO)C(=O)OCC (centres undefined) | 56
CCCCCCCCCCCCCCCCCC(=O)NCCCCCC(=O)OCC(O)C1OC(=O)C(OCc2ccccc2)=C1OCc1ccccc1 (centres undefined) | 68
